Assays:
[1] = molecular target: Vascular endothelial growth factor receptor 2 (Homo sapiens) (UniProt P35968); assay: Inhibition of KDR (unknown origin) at 1 uM relative to control
[2] = test system: NCI-H1975; assay: In vivo anti tumor activity against human NCI-H1975 cells xenografted in nude C.B-17 SCID mouse model assessed as tumor growth inhibition at 20 mg/kg, ig for 18 days measured twice a week relative to control; format: functional; details: NCI-H1975, po, 432 h, read-out: TGI
In short: (§1)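 H1975 s.c. xenografts (5 × 10^6 cells) were grown in C.B-17 SCID mice and randomized at 100-150 mm3 (n = 9). Mice were dosed intragastrically once daily for 18 days against a PBS control. TGI% = (TWcontrol − TWtreatment)/TWcontrol × 100, where TW is the mean tumor weight on day 18.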

[3] = Half life in human liver microsomes; format: ADME, microsome
[4] = Intrinsic clearance in monkey liver microsomes; format: ADME, Macaca mulatta, microsome; details: rhesus monkey, read-out: CLH
[5] = molecular target: MAP kinase-interacting serine/threonine-protein kinase 2 (Homo sapiens) (UniProt Q9HBH9); assay: Inhibition of MKNK2 (unknown origin) at 1 uM relative to control
[6] = molecular target: Casein kinase I isoform alpha (Homo sapiens) (UniProt P48729); assay: Inhibition of CSNK1A1 (unknown origin) at 1 uM relative to control
[7] = test system: NCI-H1975; assay: In vivo anti tumor activity against human NCI-H1975 cells xenografted in nude C.B-17 SCID mouse model assessed as relative tumor volume at 20 mg/kg, ig for 18 days measured twice a week relative to control; format: functional
In short: (§2)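 C.B-17 SCID mice received s.c. inoculation of 5 × 10^6 H1975 cells. At 100-150 mm3 they were randomized (n = 9 per group) and dosed intragastrically once daily for 18 days, with PBS as the control. Tumors were measured by caliper twice weekly, with V = length × width²/2. RTV = V/V0, and T/C% = treated mean RTV / control mean RTV × 100.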

[8] = Half life in rat liver microsomes; format: ADME, microsome
[9] = Cmax in Sprague-Dawley rat at 10 mg/kg, po administered via gavage after 24 hrs by LC-MS/MS analysis; format: ADME, organism-based; set-up: dose 10 mg/kg, route oral; details: in vivo
In short: (§3)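 Male Sprague-Dawley rats (200-240 g) received 1 mg/kg by tail-vein injection in 2% DMSO, 20% PEG400 and 78% buffered saline, or 10 mg/kg by oral gavage in 0.5% methylcellulose. Orbital sinus blood was drawn into heparinized tubes at 2, 5, 15 and 30 min and at 1, 2, 4, 8, 12 and 24 h, then centrifuged. Plasma was measured by LC/MS/MS in SRM mode, with non-compartmental analysis.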

[10] = molecular target: AMP-activated protein kinase (AMPK) alpha-1/beta-1/gamma-1 (Homo sapiens) (UniProt P54619+Q9Y478+Q13131); assay: Inhibition of AMPK A1/B1/G1 (unknown origin) at 1 uM relative to control; format: protein-complex assay
[11] = molecular target: Tyrosine-protein kinase Fyn (Homo sapiens) (UniProt P06241); assay: Inhibition of FYN (unknown origin) at 1 uM relative to control
[12] = Intrinsic clearance in human hepatocytes assessed per million cells; format: ADME, cell-based, Hepatocyte
[13] = molecular target: Tyrosine-protein kinase Blk (Homo sapiens) (UniProt P51451); assay: Inhibition of BLK (unknown origin) at 1 uM relative to control
[14] = molecular target: Activated CDC42 kinase 1 (Homo sapiens) (UniProt Q07912); assay: Inhibition of TNK2 (unknown origin) at 1 uM relative to control
[15] = test system: NCI-H1975; assay: In vivo anti tumor activity against human NCI-H1975 cells xenografted in nude C.B-17 SCID mouse model assessed as relative tumor volume at 10 mg/kg, ig for 18 days measured twice a week relative to control; format: functional; in short: as §2
[16] = molecular target: Glycogen synthase kinase-3 beta (Homo sapiens) (UniProt P49841); assay: Inhibition of GSK3B (unknown origin) at 1 uM relative to control
[17] = Half life in mouse liver microsomes; format: ADME, microsome
[18] = molecular target: Serine/threonine-protein kinase Chk1 (Homo sapiens) (UniProt O14757); assay: Inhibition of CHEK1 (unknown origin) at 1 uM relative to control
[19] = molecular target: Calcium/calmodulin-dependent protein kinase type II subunit beta (Homo sapiens) (UniProt Q13554); assay: Inhibition of CAMK2B (unknown origin) at 1 uM relative to control
[20] = Half life in Sprague-Dawley rat at 10 mg/kg, po administered via gavage by LC-MS/MS analysis; format: ADME, organism-based; details: in vivo
In short: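 Male Sprague-Dawley rats (200-240 g) were dosed either by tail vein at 1 mg/kg in 2% DMSO/20% PEG400/78% buffered saline or by oral gavage at 10 mg/kg in 0.5% methylcellulose. Blood was drawn by orbital sinus puncture at 2 min to 24 h into heparin, and plasma was analysed by LC/MS/MS in SRM mode. Parameters came from non-compartmental analysis.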

[21] = test system: NCI-H1975; assay: In vivo anti tumor activity against human NCI-H1975 cells xenografted in nude C.B-17 SCID mouse model assessed as tumor growth inhibition at 10 mg/kg, ig for 18 days measured twice a week relative to control; format: functional; details: NCI-H1975, po, 432 h, read-out: TGI; in short: as §1
[22] = molecular target: Tyrosine-protein kinase JAK2 (Homo sapiens) (UniProt O60674); assay: Inhibition of JAK2 (unknown origin) at 1 uM relative to control
[23] = molecular target: Insulin receptor-related protein (Homo sapiens) (UniProt P14616); assay: Inhibition of INSRR (unknown origin) at 1 uM relative to control
[24] = molecular target: Mast/stem cell growth factor receptor Kit (Homo sapiens) (UniProt P10721); assay: Inhibition of KIT (unknown origin) at 1 uM relative to control
[25] = Oral bioavailability in Sprague-Dawley rat at 10 mg/kg administered via gavage after 24 hrs by LC-MS/MS analysis; format: ADME, organism-based; details: in vivo; in short: as §3
[26] = molecular target: Inhibitor of nuclear factor kappa-B kinase subunit beta (Homo sapiens) (UniProt O14920); assay: Inhibition of IKBKB (unknown origin) at 1 uM relative to control
[27] = molecular target: Ribosomal protein S6 kinase beta-1 (Homo sapiens) (UniProt P23443); assay: Inhibition of RPS6KB1 (unknown origin) at 1 uM relative to control
[28] = test system: A-431; assay: Antiproliferative activity against human A431 cells harboring wild-type EGFR; format: functional, cell-based
[29] = Half life in dog liver microsomes; format: ADME, Canis lupus familiaris, microsome
[30] = molecular target: Receptor tyrosine-protein kinase erbB-2 (Homo sapiens) (UniProt P04626); assay: Inhibition of ERBB2 (HER2) (unknown origin) at 1 uM relative to control
[31] = molecular target: ALK tyrosine kinase receptor (Homo sapiens) (UniProt Q9UM73); assay: Inhibition of ALK (unknown origin) at 1 uM relative to control
[32] = Clearance in Sprague-Dawley rat at 1 mg/kg, iv after 24 hrs by LC-MS/MS analysis; format: ADME, organism-based; details: in vivo; in short: as §3
[33] = molecular target: Tyrosine-protein kinase SYK (Homo sapiens) (UniProt P43405); assay: Inhibition of SYK (unknown origin) at 1 uM relative to control
[34] = molecular target: Tyrosine-protein kinase Lyn (Homo sapiens) (UniProt P07948); assay: Inhibition of LYN-B (unknown origin) at 1 uM relative to control
Chain of Tyrosine-protein kinase Lyn (Homo sapiens) (P07948 2-512 limits assumed): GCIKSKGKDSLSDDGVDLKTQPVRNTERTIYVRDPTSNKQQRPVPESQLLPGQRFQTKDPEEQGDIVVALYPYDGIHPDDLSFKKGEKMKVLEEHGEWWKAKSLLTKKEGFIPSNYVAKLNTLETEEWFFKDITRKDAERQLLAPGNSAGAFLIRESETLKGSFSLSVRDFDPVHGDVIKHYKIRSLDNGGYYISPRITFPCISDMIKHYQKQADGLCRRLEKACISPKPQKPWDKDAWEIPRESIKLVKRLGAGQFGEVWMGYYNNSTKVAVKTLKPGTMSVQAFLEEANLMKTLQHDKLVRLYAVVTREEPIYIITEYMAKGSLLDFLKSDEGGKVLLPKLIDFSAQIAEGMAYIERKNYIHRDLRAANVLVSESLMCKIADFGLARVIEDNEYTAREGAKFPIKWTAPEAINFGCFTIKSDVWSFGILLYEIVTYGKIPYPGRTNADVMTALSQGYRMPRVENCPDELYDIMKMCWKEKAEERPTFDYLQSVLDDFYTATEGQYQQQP

Chain of Inhibitor of nuclear factor kappa-B kinase subunit beta (Homo sapiens) (O14920 whole entry): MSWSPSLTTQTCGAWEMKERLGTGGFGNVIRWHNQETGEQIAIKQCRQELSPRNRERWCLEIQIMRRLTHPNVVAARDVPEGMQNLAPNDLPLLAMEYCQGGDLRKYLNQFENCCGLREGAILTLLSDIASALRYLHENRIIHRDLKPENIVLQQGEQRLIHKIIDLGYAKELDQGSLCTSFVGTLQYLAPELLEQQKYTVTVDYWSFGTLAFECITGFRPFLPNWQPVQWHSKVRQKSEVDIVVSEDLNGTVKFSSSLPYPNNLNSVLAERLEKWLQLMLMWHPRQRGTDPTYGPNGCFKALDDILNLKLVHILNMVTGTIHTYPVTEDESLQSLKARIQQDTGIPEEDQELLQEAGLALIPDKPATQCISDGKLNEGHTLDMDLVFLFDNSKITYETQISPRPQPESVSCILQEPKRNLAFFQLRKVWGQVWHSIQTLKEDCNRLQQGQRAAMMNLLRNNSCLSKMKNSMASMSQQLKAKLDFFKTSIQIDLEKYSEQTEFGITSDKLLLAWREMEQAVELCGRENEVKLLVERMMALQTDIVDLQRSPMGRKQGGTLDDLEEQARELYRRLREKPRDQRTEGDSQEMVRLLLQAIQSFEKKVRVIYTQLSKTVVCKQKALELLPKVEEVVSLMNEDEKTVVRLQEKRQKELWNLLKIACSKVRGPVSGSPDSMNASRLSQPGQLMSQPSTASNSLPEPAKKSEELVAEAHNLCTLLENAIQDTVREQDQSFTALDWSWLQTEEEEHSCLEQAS
Chain of Casein kinase I isoform alpha (Homo sapiens) (P48729 2-337 limits assumed): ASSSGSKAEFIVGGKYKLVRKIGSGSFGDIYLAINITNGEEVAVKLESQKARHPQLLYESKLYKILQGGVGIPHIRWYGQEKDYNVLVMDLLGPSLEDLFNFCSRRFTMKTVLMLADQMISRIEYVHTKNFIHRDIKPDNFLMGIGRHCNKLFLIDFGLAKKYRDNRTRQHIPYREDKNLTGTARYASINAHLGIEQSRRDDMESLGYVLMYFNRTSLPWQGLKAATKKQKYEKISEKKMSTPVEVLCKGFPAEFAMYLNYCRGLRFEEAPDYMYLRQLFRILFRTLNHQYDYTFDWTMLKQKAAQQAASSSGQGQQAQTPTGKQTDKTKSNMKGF
Chain of Insulin receptor-related protein (Homo sapiens) (P14616 27-742 limits assumed): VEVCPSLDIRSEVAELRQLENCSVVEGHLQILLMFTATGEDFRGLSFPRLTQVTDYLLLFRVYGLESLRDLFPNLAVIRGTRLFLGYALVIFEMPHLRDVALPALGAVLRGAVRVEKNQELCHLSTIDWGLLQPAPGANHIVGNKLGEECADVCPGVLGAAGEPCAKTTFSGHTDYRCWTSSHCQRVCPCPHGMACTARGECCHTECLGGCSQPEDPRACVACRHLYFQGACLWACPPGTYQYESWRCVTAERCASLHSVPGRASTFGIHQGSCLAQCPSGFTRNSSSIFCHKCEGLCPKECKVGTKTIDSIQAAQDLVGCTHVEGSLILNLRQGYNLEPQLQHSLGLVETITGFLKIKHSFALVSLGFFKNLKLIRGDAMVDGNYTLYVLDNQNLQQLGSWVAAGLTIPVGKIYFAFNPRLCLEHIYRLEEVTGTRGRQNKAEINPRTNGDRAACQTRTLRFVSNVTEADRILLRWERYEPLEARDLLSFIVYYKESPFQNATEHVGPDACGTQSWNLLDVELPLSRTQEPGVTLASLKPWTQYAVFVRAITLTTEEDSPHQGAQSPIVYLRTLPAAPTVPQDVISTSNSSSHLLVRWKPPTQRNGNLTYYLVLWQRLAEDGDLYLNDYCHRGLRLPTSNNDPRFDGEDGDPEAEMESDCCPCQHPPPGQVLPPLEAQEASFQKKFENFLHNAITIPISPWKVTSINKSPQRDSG
Chain of Insulin receptor-related protein (Homo sapiens) (P14616 747-1297 limits assumed): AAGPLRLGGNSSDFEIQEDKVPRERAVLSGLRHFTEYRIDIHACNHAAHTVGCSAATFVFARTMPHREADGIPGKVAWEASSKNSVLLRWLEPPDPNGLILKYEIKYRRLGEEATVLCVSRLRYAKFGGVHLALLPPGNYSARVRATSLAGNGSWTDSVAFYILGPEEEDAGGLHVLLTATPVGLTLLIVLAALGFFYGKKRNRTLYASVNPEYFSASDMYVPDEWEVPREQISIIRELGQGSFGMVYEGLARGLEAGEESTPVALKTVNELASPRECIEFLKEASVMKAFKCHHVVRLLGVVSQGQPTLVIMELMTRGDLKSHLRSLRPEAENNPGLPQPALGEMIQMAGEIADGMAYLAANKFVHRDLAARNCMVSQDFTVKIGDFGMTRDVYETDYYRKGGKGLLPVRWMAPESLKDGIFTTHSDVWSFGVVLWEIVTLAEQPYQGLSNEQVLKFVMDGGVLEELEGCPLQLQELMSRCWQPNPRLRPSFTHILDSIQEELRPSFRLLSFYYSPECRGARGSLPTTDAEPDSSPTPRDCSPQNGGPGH
Chain of MAP kinase-interacting serine/threonine-protein kinase 2 (Homo sapiens) (Q9HBH9 whole entry, looked up, canonical isoform): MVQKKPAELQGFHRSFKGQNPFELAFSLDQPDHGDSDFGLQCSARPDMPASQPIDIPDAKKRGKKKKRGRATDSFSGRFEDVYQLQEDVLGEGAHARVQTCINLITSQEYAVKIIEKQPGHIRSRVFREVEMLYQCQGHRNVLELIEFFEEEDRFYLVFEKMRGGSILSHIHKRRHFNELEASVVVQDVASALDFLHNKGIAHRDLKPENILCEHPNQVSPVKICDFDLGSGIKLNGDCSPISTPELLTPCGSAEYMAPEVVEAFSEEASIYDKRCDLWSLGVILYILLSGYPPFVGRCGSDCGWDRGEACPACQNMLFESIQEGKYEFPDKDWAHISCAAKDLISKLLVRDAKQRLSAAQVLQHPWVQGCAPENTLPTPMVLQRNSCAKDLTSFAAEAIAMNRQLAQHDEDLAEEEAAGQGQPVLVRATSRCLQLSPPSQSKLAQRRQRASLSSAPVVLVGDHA
Chain of Ribosomal protein S6 kinase beta-1 (Homo sapiens) (P23443 whole entry, looked up): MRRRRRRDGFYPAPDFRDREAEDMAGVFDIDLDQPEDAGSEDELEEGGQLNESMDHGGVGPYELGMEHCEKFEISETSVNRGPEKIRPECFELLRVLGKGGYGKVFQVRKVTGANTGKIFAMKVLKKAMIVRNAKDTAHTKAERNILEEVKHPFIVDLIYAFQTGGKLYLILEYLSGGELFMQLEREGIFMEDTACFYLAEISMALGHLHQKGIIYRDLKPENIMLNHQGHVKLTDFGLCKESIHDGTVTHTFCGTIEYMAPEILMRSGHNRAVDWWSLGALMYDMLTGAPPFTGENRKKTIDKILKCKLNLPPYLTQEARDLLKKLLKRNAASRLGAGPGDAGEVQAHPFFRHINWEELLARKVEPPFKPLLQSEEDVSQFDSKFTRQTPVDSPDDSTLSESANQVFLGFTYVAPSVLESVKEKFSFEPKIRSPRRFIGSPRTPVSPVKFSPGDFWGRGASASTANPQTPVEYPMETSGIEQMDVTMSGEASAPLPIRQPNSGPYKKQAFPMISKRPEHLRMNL
Chain of Tyrosine-protein kinase Blk (Homo sapiens) (P51451 2-505 limits assumed): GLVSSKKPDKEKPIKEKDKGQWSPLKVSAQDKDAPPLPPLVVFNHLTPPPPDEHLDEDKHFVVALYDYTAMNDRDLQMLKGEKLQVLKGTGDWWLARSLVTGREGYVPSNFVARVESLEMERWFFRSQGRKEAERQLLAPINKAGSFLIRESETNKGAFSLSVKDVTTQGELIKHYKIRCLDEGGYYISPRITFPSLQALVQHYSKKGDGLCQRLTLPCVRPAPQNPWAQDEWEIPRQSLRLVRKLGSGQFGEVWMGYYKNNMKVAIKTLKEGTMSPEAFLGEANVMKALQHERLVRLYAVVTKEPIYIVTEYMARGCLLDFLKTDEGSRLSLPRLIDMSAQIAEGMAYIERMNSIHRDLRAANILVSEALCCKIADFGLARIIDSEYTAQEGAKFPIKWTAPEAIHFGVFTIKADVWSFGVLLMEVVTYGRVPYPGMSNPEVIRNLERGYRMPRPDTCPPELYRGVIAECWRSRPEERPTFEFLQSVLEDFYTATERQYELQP
Chain of Glycogen synthase kinase-3 beta (Homo sapiens) (P49841 whole entry, looked up): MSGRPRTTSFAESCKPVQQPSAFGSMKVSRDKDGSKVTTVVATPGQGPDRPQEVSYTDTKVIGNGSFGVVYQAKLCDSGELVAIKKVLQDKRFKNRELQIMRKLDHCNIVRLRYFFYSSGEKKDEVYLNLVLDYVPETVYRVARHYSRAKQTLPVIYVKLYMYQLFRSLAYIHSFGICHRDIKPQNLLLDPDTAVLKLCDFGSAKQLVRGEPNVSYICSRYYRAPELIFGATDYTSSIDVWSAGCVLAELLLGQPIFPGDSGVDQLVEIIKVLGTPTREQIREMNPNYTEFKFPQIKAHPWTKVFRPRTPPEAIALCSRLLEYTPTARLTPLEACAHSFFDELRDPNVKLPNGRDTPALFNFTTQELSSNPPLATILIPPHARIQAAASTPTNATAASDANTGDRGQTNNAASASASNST

In the case of `C=CC(=O)Nc1cc(Nc2nccc(-c3cn4c5c(cccc35)CCC4)n2)c(OC)cc1N(C)CCN(C)C`, the inhibition [1] is reported as 37%, the inhibition in vivo at 20 mg/kg [2] is reported as 96.3% and the half-life [3] is reported as > 180 min. It also gave a CLint scaled [4] of 64.8 mL/min/kg, an inhibition [5] of 117% and an inhibition [6] of -4%. The T/C [7] was 12.1%, the half-life [8] was 46.2 min and the Cmax [9] was 111 ng/mL. It also gave an inhibition [10] of 7%, an inhibition [11] of 7% and a CLH [12] of 5 µL/min/10^6 cells. The inhibition [13] was 85%, the inhibition [14] was 75% and the T/C [15] was 25.7%. The inhibition [16] was 7%, the half-life [17] was 11.9 min and the inhibition [18] was -6%. It also gave an inhibition [19] of 14%, a half-life [20] of 246 min and an inhibition in vivo at 10 mg/kg [21] of 83.5%. For the same molecule, the inhibition [22] was -6%, the inhibition [23] was 39% and the inhibition [24] was 5%. The bioavailability [25] was 52.4%, the inhibition [26] was 0% and the inhibition [27] was -10%. For the same molecule, the IC50 [28] was 870 nM, the half-life [29] was 31.5 min and the inhibition [30] was 87%. The inhibition [31] was 84%, the clearance [32] was 86.2 mL/min/kg and the inhibition [33] was 4%. The inhibition [34] was 15%.

Reference: ChEMBL document CHEMBL4052618, “Design, synthesis, SAR discussion, in vitro and in vivo evaluation of novel selective EGFR modulator to inhibit L858R/T790M double mutants” (Eur J Med Chem, 2017)
